Test results taken from article PMC8028158 (ACS Omega, 2021).
Entries after “also recorded” stand apart in the source; their conditions may differ.

What was measured:
MKN-45 cells = assay: MTT cell viability assay, MKN-45; assay type: cell-based, human; conditions: read-out: IC50 cell proliferation, MKN-45; 72 h, MTT
In short: (§1)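 Cells were seeded at 2000 per well, incubated overnight and exposed to test compound for 72 h. MTT was added for 4 h, formazan was dissolved in DMSO and absorbance was read at 570 nm. Viability was normalized to untreated wells, giving mean ± SEM of three trials. IC50 was calculated from relative survival.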

AGS cells = assay: MTT cell viability assay, AGS; assay type: cell-based, human; conditions: read-out: IC50 cell proliferation, AGS; 72 h, MTT
In short: as §1

TRPC6 = target: T1, TRPC6 (Mus musculus, UniProt Q61143); conditions: read-out: IC50 TRPC6; nonselective TRPC6 antagonist; cited from earlier work
T1 sequence (Q61143 1-930): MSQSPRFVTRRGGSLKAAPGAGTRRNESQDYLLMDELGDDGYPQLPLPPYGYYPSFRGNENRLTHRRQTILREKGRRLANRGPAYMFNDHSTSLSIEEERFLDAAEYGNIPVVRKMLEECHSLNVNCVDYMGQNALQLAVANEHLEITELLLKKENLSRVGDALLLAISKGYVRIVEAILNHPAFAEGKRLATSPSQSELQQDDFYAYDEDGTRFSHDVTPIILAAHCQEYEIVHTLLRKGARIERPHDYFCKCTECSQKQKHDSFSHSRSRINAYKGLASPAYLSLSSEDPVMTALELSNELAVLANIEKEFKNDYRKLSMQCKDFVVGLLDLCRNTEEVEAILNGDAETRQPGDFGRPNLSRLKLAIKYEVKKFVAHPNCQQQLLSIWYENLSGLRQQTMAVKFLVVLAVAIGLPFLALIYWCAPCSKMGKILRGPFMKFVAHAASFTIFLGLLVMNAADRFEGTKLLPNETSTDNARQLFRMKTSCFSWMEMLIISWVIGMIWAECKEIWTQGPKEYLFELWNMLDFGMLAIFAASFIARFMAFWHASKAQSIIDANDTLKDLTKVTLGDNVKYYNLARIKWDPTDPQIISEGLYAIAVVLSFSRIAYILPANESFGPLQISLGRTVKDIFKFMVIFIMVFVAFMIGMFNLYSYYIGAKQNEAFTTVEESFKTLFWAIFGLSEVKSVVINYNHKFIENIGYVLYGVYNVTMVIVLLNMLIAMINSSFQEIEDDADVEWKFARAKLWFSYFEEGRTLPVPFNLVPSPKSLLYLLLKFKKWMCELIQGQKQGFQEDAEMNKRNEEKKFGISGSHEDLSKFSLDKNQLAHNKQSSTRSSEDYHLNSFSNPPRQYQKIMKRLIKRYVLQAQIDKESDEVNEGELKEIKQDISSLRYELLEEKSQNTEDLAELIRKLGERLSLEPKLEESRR

mouse TRPC6 = target: T2, mouse TRPC6 (Mus musculus, UniProt Q61143); assay: Fluorescence Ca2+ assay, inhibition of HDM-activated TRPC6 in HEK293 cells; assay type: cell-based; conditions: HEK293 cells with stable expression of mouse TRPC6
T2 sequence (Q61143 1-930): T1 sequence (Q61143 1-930)
In short: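 HEK293 cells co-expressing mouse TRPC6 and the Gq/11-PLC-coupled M5 muscarinic receptor were loaded with Fluo-4. Cells were preincubated with test compound at various concentrations for 5 min, then HDM (10 μM) was added, and fluorescence was read in a microplate reader. Traces were expressed as ΔF over F0. IC50 came from a Hill fit of one experiment (N = 3).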

Structure (SMILES)	IC50 (MKN-45 cells) [µM]	IC50 (AGS cells) [µM]	IC50 (TRPC6) [µM]	TRPC6 antagonistic potency (in words) (mouse TRPC6)
COc1ccc(CCCOC(Cn2ccnc2)c2ccc(OC)cc2)cc1 (stereo not shown) [SKF-96365, 1H-Imidazole, 1-[2-(4-methoxyphenyl)-2-[3-(4-methoxyphenyl)propoxy]ethyl], reference compound]	15.3	37	4.9	–
COc1cccc2sc(N(CCN(C)C)C(=O)c3ccc4ccccc4c3)nc12 [Compound 1r, N-(2-(dimethylamino)ethyl)-N-(4-methoxybenzo[d]thiazol-2-yl)-2-naphthamide]	–	–	–	No in vitro potency; also recorded: no antagonistic potency
